In ChEMBL document CHEMBL1143393, “Indene-based scaffolds. 2. An indole-indene switch: discovery of novel indenylsulfonamides as 5-HT6 serotonin receptor agonists” (J Med Chem, 2009):

What was measured:
[1] = target: T1, 5-hydroxytryptamine receptor 6 (Homo sapiens, UniProt P50406); assay: Agonist activity at human 5HT6 receptor expressed in HEK293F cells assessed as stimulation of cAMP level after 30 mins by HTRF assay […]; format: functional, cell-based
In short: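 HEK293F cells stably expressing human 5-HT6 were held overnight in serum-free medium, then 20000 cells/well were placed in Ham's F12 with 1 mM IBMX and 20 µM pargyline. Compound or vehicle was added for 30 min at 37 °C. Results were given as Emax and EC50.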

[2] = target: T1, 5-hydroxytryptamine receptor 6; assay: Displacement of [3H]LSD from human 5HT6 receptor expressed in HEK293 cells at 100 uM by liquid scintillation counting; format: cell-based
[3] = target: T1, 5-hydroxytryptamine receptor 6; assay: Displacement of [3H]LSD from human 5HT6 receptor expressed in HEK293 cells by liquid scintillation counting; format: cell-based
In short: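 Bound ligand was collected on polyethylenimine-pretreated glass fiber filters, washed with 50 mM Tris-Cl pH 7.4, and counted by liquid scintillation. Nonspecific binding was defined with 100 µM serotonin. Triplicate points. IC50 came from linear regression, and Ki was derived by Cheng-Prusoff.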

[4] = target: T2, 5-hydroxytryptamine receptor 1A (Homo sapiens, UniProt P08908); assay: Inhibition of human 5HT1A receptor
T2 sequence (P08908 whole entry): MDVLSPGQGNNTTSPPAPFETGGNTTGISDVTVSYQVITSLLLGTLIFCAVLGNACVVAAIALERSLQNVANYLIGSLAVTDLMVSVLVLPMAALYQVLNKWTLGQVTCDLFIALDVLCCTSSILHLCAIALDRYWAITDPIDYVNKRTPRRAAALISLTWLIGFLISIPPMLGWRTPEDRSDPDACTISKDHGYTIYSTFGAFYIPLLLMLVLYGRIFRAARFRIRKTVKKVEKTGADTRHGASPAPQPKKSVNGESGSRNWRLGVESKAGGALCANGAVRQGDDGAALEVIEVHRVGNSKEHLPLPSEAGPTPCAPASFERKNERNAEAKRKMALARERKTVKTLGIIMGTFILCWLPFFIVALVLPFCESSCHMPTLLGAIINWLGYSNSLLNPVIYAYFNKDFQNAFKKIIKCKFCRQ

[5] = target: T3, Alpha-2A adrenergic receptor (Homo sapiens, UniProt P08913); assay: Inhibition of human adrenergic alpha2A receptor
T3 sequence (P08913 whole entry): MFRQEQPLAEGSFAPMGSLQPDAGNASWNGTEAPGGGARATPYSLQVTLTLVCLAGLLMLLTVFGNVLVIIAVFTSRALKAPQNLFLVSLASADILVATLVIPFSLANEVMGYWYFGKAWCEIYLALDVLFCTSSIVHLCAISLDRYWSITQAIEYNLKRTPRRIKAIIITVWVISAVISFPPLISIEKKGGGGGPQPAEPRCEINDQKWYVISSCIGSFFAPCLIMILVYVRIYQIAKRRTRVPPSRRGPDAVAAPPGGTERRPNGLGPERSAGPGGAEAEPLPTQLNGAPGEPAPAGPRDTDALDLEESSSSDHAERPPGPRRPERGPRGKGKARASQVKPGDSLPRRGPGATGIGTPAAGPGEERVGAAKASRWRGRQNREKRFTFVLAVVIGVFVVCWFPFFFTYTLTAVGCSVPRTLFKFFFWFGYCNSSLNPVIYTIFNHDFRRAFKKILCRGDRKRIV

[6] = target: T4, Adrenergic receptor alpha-1 (Rattus norvegicus, UniProt P15823+P23944+P43140); assay: Inhibition of rat adrenergic alpha1 receptor
T4 sequence (P15823 whole entry): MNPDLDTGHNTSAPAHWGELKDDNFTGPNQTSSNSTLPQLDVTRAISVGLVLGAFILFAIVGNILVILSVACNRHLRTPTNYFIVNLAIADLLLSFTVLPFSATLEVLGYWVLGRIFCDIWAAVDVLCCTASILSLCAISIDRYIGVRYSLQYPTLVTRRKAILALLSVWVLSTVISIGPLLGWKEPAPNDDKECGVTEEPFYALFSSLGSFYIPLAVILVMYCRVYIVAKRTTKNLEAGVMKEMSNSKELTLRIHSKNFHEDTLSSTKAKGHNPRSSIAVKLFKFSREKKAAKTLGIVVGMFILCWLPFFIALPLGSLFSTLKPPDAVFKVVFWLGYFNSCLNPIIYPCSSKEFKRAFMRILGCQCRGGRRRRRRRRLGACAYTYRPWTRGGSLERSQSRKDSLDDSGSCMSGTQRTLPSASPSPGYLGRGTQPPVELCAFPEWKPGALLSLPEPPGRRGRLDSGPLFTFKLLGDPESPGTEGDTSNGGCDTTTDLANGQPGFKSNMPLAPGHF
T4 sequence (P23944 whole entry): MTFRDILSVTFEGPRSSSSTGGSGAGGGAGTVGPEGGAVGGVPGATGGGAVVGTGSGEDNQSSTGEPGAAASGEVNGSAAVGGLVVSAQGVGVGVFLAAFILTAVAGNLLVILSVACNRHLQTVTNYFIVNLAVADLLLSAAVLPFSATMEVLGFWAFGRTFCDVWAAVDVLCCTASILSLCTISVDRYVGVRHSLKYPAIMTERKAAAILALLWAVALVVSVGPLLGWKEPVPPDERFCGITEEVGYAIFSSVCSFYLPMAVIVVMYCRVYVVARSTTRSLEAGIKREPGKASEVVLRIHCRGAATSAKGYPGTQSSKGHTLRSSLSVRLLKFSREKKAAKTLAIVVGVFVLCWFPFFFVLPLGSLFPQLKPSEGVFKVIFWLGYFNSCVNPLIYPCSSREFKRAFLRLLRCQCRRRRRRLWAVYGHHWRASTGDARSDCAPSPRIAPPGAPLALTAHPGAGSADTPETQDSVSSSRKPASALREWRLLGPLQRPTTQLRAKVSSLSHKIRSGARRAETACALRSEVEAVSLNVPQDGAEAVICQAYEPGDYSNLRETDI
T4 sequence (P43140 whole entry): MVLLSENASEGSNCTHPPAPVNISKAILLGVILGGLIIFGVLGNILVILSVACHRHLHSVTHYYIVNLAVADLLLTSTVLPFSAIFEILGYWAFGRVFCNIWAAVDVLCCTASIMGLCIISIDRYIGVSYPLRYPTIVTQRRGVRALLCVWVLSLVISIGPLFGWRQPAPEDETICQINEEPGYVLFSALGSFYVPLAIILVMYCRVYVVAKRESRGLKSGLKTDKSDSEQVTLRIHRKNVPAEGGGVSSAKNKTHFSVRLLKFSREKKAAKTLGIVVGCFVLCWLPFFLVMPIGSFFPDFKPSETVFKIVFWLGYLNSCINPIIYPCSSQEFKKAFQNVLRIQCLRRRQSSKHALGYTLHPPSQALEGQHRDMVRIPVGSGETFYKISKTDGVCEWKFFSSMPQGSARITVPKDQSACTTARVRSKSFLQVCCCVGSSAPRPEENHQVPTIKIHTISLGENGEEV

[7] = target: Sodium-dependent serotonin transporter (Homo sapiens, UniProt P31645); assay: Inhibition of human SERT
[8] = target: T5, 5-hydroxytryptamine receptor 2C (Homo sapiens, UniProt P28335); assay: Inhibition of human 5HT2C receptor
T5 sequence (P28335 whole entry): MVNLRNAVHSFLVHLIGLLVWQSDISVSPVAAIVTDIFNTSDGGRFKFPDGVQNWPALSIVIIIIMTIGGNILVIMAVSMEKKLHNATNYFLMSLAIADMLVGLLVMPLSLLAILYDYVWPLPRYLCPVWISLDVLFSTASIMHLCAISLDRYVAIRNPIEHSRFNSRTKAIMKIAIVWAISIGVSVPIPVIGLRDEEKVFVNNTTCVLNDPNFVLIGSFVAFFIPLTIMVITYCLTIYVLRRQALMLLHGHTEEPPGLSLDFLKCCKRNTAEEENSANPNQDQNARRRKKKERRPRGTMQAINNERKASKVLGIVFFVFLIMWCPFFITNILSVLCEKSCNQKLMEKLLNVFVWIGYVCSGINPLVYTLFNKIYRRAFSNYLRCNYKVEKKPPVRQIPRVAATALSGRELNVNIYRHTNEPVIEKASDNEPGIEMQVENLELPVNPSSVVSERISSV

[9] = target: T1, 5-hydroxytryptamine receptor 6; assay: Displacement of [3H]LSD from human 5HT6 receptor expressed in HEK293 cells at 1 uM by liquid scintillation counting; format: cell-based

T1 sequence (P50406 whole entry): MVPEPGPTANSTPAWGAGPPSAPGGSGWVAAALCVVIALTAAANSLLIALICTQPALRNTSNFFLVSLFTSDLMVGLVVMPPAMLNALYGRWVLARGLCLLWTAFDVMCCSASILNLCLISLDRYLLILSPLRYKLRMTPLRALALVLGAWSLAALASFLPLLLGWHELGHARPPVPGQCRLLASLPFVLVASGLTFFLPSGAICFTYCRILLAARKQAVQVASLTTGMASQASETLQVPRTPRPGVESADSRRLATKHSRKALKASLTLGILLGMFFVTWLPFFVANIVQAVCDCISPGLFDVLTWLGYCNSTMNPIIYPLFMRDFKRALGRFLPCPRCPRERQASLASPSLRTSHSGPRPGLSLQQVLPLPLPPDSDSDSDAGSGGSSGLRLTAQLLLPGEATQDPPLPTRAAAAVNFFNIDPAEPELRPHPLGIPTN
Sequence of Sodium-dependent serotonin transporter (P31645 whole entry): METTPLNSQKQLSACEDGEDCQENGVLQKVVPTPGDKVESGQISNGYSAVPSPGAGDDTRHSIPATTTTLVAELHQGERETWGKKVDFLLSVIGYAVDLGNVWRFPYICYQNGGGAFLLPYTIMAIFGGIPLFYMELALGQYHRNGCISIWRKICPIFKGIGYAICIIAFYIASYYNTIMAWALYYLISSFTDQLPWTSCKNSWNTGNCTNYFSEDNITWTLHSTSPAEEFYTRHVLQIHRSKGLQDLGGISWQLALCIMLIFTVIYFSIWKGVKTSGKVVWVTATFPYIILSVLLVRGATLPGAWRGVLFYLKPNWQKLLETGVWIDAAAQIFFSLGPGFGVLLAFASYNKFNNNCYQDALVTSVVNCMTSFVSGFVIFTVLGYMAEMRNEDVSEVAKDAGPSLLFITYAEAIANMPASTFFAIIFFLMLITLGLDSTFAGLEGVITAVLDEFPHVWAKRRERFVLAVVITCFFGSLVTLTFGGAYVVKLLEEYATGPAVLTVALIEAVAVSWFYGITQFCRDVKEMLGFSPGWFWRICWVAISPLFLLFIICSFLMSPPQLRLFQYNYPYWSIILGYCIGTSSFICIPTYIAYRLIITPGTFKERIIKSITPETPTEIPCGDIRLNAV

Row | Compound | Emax [1] [%] | Activity [2] [%] | Ki [3] [nM] | other results
1 | O=S(=O)(Nc1ccc2c(c1)C(CCN1CCCCC1)=CC2)c1c(Cl)nc2sccn12 | -58 | 81 | 31 | –
2 | CC1=C(CCN2CCCC2)c2cc(NS(=O)(=O)c3ccc(N)cc3)ccc2C1 | – | 63 | – | –
3 | CC1=C(CCN(C)C)c2cc(S(=O)(=O)Nc3cccc4ccccc34)ccc2C1 | 95 | 51 | – | EC50 ([1]; read-out: EC50): 14 nM; IC50 [4]: > 1000 nM; IC50 [5]: 1100 nM
4 | CN(C)CCC1=CCc2ccc(NS(=O)(=O)c3c(Cl)nc4sccn34)cc21 | 99 | 87 | 10 | EC50 ([1]; read-out: EC50): 0.3 nM; IC50 [6]: > 10000 nM; IC50 [7]: > 10000 nM; IC50 [8]: > 1000 nM; IC50 [4]: > 1000 nM; IC50 [5]: > 1000 nM
5 | CN(C)CCc1cn(S(=O)(=O)c2ccccc2)c2ccccc12 | – | – | 3 | –
6 | Cc1c(S(=O)(=O)Nc2ccc3c(c2)C(CCN(C)C)=CC3(C)C)sc2ccc(Cl)cc12 | – | 2 | – | –
7 | CC1=C(CCN2CCCC2)c2cc(NS(=O)(=O)c3c(Cl)nc4sccn34)ccc2C1 | 37 | 81 | 17 | –
8 | CCN(c1ccc2c(c1)C(CCN(C)C)=C(C)C2)S(=O)(=O)c1sc(C)c2cc(Cl)ccc12 | – | 3 | – | –
9 | CNc1cc(NS(=O)(=O)c2ccc(N)cc2)nc(NC)n1 | – | – | 47 | –
10 | CC1=C(CCN2CCCC2)c2cc(NS(=O)(=O)c3sc4ccc(Cl)cc4c3C)ccc2C1 | 78 | – | – | Activity [9]: 100%
11 | CN(C)CCC1=CC(C)(C)c2ccc(NS(=O)(=O)c3c(Cl)nc4sccn34)cc21 | – | 24 | – | –
12 | CN(C)CCc1c[nH]c2ccc(NS(=O)(=O)c3ccc4c(Cl)cccc4c3)cc12 | 96 | – | – | EC50 ([1]; read-out: pEC50 (converted)): 0.295 nM

Further lines, with some results ahead:

Row | Emax [1] [%] | Activity [2] [%] | Ki [3] [nM] | Compound | other results
13 | 101 | 88 | 53 | CC1=C(CCN(C)C)c2cc(NS(=O)(=O)c3csc4ccccc34)ccc2C1 | EC50 ([1]; read-out: EC50): 0.3 nM; IC50 [4]: 1140 nM; IC50 [5]: 700 nM
14 | – | 16 | – | CC1=C(CCN(C)C)c2cc(NS(=O)(=O)c3cccc4nsnc34)ccc2C1 | –
15 | 98 | – | 4.5 | CC1=C(CCN(C)C)c2cc(NS(=O)(=O)c3c(Cl)nc4sccn34)ccc2C1 | EC50 ([1]; read-out: EC50): 0.9 nM; IC50 [6]: > 10000 nM; IC50 [7]: > 10000 nM; IC50 [8]: 1130 nM; IC50 [4]: > 1000 nM; IC50 [5]: > 1000 nM; Activity [9]: 100%
16 | 98 | 71 | – | CC1=C(CCN(C)C)c2cc(NS(=O)(=O)c3ccc4ccccc4c3)ccc2C1 | EC50 ([1]; read-out: EC50): 3.2 nM; IC50 [4]: > 1000 nM; IC50 [5]: > 1000 nM
17 | – | 78 | 276 | CC1=C(CCN(C)C)c2cc(NS(=O)(=O)c3cccc4ccccc34)ccc2C1 | –
18 | – | 19 | – | CC1=C(CCN2CCCC2)c2cc(NS(=O)(=O)c3cccc4nsnc34)ccc2C1 | –
19 | – | 4 | – | CC1=C(CCN(C)C)c2cc(NS(=O)(=O)c3ccc(N)cc3)ccc2C1 | –
